The values that follow come from ChEMBL document CHEMBL3525967, “In vitro glucuronidation of the antibacterial triclocarban and its oxidative metabolites” (Drug Metab Dispos, 2012).

One may read the Km as the substrate concentration at which the rate is half of its maximum. As usually defined, the Vmax is the rate approached at saturating substrate.

One data set concerns Liver microsome. Nature of the data set: Drug metabolism in Sprague-Dawley rat liver microsomes assessed as retention time at 10 uM by LC-UV-MS method in presence of UDPGA. The data set is classed as ADME.
Data set [1] can be described thus: Drug metabolism in B6C3F1 mouse liver microsomes after 30 mins by LC-ESI-MS analysis. The format is ADME. The method in brief: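 2'-OH-TCC at 0.2, 0.5, 1, 2, 3, 5, 10 and 50 µM incubated with liver microsomes (alamethicin, MgCl2, saccharolactone, UDPGA; 37 °C), sampled at 5, 10, 15 and 30 min. Samples ≥5 µM diluted 1:9 in ACN; LC-ESI-MS. KM and vmax fitted from rate vs concentration; intrinsic clearance derived from these; mean and SD of three.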
For orientation: Liver microsomes are a subcellular fraction often used to study metabolism.

The target in data set [2] is T1, UDP-glucuronosyltransferase 1A7 (Homo sapiens, UniProt Q9HAW7).
T1 sequence (Q9HAW7 whole entry): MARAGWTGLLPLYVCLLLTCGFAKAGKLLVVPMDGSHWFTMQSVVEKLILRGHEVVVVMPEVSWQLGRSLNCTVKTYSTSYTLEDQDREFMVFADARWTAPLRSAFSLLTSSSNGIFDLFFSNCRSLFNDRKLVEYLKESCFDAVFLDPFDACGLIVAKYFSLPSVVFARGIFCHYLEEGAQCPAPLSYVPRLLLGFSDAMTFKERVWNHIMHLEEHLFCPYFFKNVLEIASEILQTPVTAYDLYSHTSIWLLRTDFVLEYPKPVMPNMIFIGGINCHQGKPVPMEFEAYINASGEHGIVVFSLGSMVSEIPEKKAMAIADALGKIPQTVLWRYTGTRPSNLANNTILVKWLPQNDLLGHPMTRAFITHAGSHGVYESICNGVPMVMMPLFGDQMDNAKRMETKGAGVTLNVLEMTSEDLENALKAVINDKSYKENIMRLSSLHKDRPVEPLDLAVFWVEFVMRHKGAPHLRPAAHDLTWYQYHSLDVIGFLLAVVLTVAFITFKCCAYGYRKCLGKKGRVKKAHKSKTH
Nature of the data set: Drug metabolism assessed as human UGT1A7-mediated N'-glucuronide-triclocarban formation expressed in baculovirus infected insect sf9 cells incubated for 5 mins prior to UDPGA addition measured after 5 to 30 mins by LC-UV analysis. The format is ADME. The method in brief: (§1)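 Microsomes or UGT Supersomes (5 µg protein) were held 15 min on ice with alamethicin in 100 mM potassium phosphate pH 7.4. TCC was added at 10 µM (2% DMSO) with 10 mM MgCl2 and 10 mM saccharolactone, pre-warmed 5 min at 37 °C, then started with UDPGA. Samples at 5, 10, 15 and 30 min were quenched in ACN. Product was read by LC-UV at 265 nm; rate came from regression over time, three incubations.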

Data set [3] deals with T2, UDP-glucuronosyltransferase 2B7 (Homo sapiens, UniProt P16662).
T2 sequence (P16662 whole entry): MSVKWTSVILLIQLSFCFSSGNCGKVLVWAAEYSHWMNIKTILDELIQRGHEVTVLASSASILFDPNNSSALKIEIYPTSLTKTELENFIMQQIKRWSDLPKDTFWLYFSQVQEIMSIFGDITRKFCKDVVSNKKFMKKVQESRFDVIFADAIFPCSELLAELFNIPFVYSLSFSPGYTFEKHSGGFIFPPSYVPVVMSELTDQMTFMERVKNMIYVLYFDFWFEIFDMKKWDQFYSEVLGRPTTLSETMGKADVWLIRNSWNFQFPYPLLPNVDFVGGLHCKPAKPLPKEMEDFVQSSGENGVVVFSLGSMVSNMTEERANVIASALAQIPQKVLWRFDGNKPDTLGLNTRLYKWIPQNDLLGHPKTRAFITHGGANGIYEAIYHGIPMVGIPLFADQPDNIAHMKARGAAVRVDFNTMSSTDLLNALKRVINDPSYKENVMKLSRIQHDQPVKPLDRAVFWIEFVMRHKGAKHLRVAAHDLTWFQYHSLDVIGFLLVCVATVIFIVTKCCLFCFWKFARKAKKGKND
Nature of the data set: Drug metabolism assessed as human UGT2B7-mediated N-glucuronide-triclocarban formation expressed in baculovirus infected insect sf9 cells incubated for 5 mins prior to UDPGA addition measured after 5 to 30 mins by LC-UV analysis. The data set is classed as ADME. In short, it runs like this: as §1

A short description of data set [4]: Drug excretion in Swiss webster mouse urine assessed as N-glucuronide-triclocarban formation at 5 mg/kg, po by LC-MS analysis. The settings on record: in vivo. Further details: dose 5 mg/kg, route oral. The format is ADME, organism-based. In short, it runs like this: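 Mice were housed two per metabolic cage, with blank urine collected over the 24 h before dosing. TCC was given by oral gavage as a 1 mg/mL solution in 20/80 DMSO/PEG400 (v/v) at 5 mg/kg. Urine was collected at 0-24 h and 24-48 h and analysed by online LC-MS. Values are the mean of two independent experiments.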

For data set [5], the target named is T3, UDP-glucuronosyltransferase 1A1 (Homo sapiens, UniProt P22309).
T3 sequence (P22309 whole entry): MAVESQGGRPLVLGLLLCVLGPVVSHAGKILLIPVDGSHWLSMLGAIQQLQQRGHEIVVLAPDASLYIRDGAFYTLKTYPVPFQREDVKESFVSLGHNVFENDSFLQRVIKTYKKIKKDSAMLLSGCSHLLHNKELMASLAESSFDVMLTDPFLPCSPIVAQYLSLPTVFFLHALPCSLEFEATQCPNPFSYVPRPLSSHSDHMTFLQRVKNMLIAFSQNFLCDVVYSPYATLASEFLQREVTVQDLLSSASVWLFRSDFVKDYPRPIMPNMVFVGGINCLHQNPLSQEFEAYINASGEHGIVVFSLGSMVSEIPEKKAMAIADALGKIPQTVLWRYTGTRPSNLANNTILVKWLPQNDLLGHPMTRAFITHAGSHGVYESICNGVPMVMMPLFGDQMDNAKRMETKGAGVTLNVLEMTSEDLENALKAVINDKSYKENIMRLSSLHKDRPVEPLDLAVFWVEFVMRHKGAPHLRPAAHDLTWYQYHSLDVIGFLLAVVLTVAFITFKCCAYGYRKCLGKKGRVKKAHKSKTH
Briefly: Drug metabolism assessed as human UGT1A1-mediated N'-glucuronide-triclocarban formation expressed in baculovirus infected insect sf9 cells incubated for 5 mins prior to UDPGA addition measured after 5 to 30 mins by LC-UV analysis. The data set is classed as ADME. The method in brief: as §1

Data set [6] has as its target T1, UDP-glucuronosyltransferase 1A7. Nature of the data set: Drug metabolism assessed as human UGT1A7-mediated N-glucuronide-triclocarban formation expressed in baculovirus infected insect sf9 cells incubated for 5 mins prior to UDPGA addition measured after 5 to 30 mins by LC-UV analysis. The format is ADME. In short, it runs like this:
as §1

With `O=C(Nc1ccc(Cl)c(O)c1)Nc1ccc(Cl)c(Cl)c1`, in the data set on Liver microsome, the Retention_time came to 2.26 min.
`O=C(Nc1ccc(Cl)c(Cl)c1)Nc1ccc(Cl)cc1O`: the Km at 0.5 h in data set [1] (B6C3F1, mouse, liver microsomes) came out at 2.46 µM. Moreover, the Vmax in data set [1] (mouse, microsomes, 0.5 h) is recorded as 1.45 nmol/min/mg.
Regarding `O=C(Nc1ccc(Cl)cc1)Nc1ccc(Cl)c(Cl)c1` [TRICLOCARBAN], the Drug metabolism entry in data set [2], in data set [3], in data set [5] and in data set [6] was “metabolite_not_detected” throughout. In addition, the Drug excretion entry in data set [4] is on record as “metabolite_detected”.
